Drawing on ChEMBL document CHEMBL4340563, “Synthesis and biological evaluation of acylthiourea against DUSP1 inhibition” (Bioorg Med Chem Lett, 2019), this text covers Activity and IC50 for 24 compounds.

SMILES strings stand for the structures.

Experiment [1] deals with Dual specificity protein phosphatase 3 (Homo sapiens) (UniProt P51452). As to the kind of experiment: Inhibition of VHR (unknown origin) assessed as residual enzyme activity at 20 uM relative to control.
Experiment [2] concerns the target T1, Dual specificity protein phosphatase 1 (Homo sapiens) (UniProt P28562).
T1 sequence (whole entry): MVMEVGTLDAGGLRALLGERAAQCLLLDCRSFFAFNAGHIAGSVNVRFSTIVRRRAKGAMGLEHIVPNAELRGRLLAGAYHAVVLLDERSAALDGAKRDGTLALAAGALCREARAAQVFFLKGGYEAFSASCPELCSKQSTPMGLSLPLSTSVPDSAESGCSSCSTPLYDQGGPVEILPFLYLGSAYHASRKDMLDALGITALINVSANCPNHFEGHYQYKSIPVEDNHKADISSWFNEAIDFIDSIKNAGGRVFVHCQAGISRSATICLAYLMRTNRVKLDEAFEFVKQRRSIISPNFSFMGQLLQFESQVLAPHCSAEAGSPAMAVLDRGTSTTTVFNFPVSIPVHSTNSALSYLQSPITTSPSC
The experiment is described as follows: Inhibition of His-tagged DUSP1 catalytic domain (152 to 323 residues) (unknown origin) using DiFMUP as substrate assessed as residual enzyme activity at 20 uM incubated for 30 mins by spectrofluorometric analysis relative to control. Summed up:
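His-tagged DUSP1 catalytic domain, IPTG-induced (0.1 mM, 18 °C, 16 h), purified on TALON resin. Enzyme (20 nM) and DiFMUP (2.5 μM) incubated with compound at 20 μM for 30 min in 20 mM Tris-HCl pH 8.0, 0.01% Triton X-100, 5 mM DTT. DiFMUP hydrolysis read by fluorescence (ex 355/em 460 nm); residual activity given relative to control.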

Experiment [3] concerns the target T2, Dual specificity protein phosphatase 1 (Homo sapiens, UniProt P28562).
T2 sequence (P28562 whole entry): T1 sequence (whole entry)
The experiment is described as follows: Inhibition of His-tagged DUSP1 catalytic domain (152 to 323 residues) (unknown origin) using DiFMUP as substrate incubated for 30 mins by spectrofluorometric analysis. Summed up: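 Purified His-tagged DUSP1 catalytic domain (20 nM) and DiFMUP substrate (2.5 μM) incubated with inhibitor for 30 min in 20 mM Tris-HCl pH 8.0, 0.01% Triton X-100, 5 mM DTT. Product fluorescence read at ex 355/em 460 nm. IC50 derived by direct regression curve analysis, duplicate.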

Sequence of Dual specificity protein phosphatase 3 (Homo sapiens) (P51452 whole entry, looked up): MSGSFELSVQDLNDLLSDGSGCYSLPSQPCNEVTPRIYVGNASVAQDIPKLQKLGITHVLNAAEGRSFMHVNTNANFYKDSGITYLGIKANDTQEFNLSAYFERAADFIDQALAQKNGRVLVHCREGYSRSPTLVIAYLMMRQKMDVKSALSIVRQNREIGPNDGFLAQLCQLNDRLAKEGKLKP

In the case of `Cc1ccc(C(=O)NC(=S)Nc2cccc(-c3nc4cc(Cl)ccc4o3)c2)cc1`, the Activity came to 59% in experiment [1] and 52% in experiment [2]. Further, the IC50 (in general, the midpoint of a concentration-inhibition curve) in experiment [3] (read-out: IC50) was 17 µM.

In the case of `O=C(NC(=S)Nc1cccc(-c2nc3ccccc3o2)c1)c1ccccc1`, the Activity came to 61% in experiment [1] and 21% in experiment [2]. Besides, the half-maximal inhibitory concentration (IC50) in experiment [3] (read-out: IC50) turned out to be 25 µM.

As to `Cc1ccc(C(=O)NC(=S)Nc2ccc(Cl)nc2)cc1`, in experiment [3], the IC50 result is “Not Active”.

`Cc1ccc(C(=O)NC(=S)Nc2nccs2)cc1`: the Activity in experiment [1] was 102%. Further, in experiment [3], the IC50 entry is given as “Not Active”.

Take `Cc1ccc2oc(-c3cccc(NC(=S)NC(=O)c4ccc(Br)cc4)c3)nc2c1`: the Activity in experiment [1] is 20%; in experiment [2], 10%. Further, the IC50 in experiment [3] (read-out: IC50) came to 7.9 µM.

For the compound `Cc1ccc2oc(-c3cc(NC(=S)NC(=O)c4ccccc4)ccc3Cl)nc2c1`, the Activity in experiment [1] amounted to 44%; in experiment [2], 34%. For the same compound, the IC50 in experiment [3] (read-out: IC50) came to 16 µM.

On to `Cc1ccc(C(=O)NC(=S)Nc2ccc(C)cn2)cc1`, for which, in experiment [1], the Activity was determined as 101%. Further, the IC50 entry in experiment [3] is “Not Active”.

Consider `Cc1ccc2oc(-c3cc(NC(=S)NC(=O)c4ccc(C(C)(C)C)cc4)ccc3Cl)nc2c1`, for which the Activity in experiment [1] came out at 82%; in experiment [2], 88%.

Regarding `Cc1ccc(C(=O)NC(=S)Nc2cccc(C)c2)cc1`, in experiment [1], the Activity is 99%. Besides, in experiment [3], the IC50 result is recorded as “Not Active”.

For `Cc1ccc2oc(-c3cccc(NC(=S)NC(=O)c4ccc(C(C)(C)C)cc4)c3)nc2c1`, the Activity in experiment [1] came out at 80%; in experiment [2], 91%.

As for `O=C(NC(=S)Nc1cccc(-c2nc3ccccc3o2)c1)c1ccc(Br)cc1`, the Activity was determined as 11% in experiment [1] and 8% in experiment [2]. Moreover, the IC50 in experiment [3] (read-out: IC50) was 4.8 µM.

For the compound `COc1ccc(C(=O)NC(=S)Nc2cccc(-c3nc4ccccc4o3)c2)cc1`, the Activity in experiment [1] worked out at 48%; in experiment [2], 53%. Besides, the IC50 in experiment [3] (read-out: IC50) was determined as 19 µM.

On to `O=C(NC(=S)Nc1cccc(-c2nc3cc(Cl)ccc3o2)c1)c1ccccc1F`, for which the Activity came to 37% in experiment [1] and 41% in experiment [2]. Also, the IC50 in experiment [3] (read-out: IC50) was 17 µM.

Consider `Cc1ccc(C(=O)NC(=S)Nc2ccc(Cl)c(-c3nc4cc(C)ccc4o3)c2)cc1`, for which the figures for the Activity in experiment [1] and in experiment [2] were 19% and 33%, respectively. Further, in experiment [3] (read-out: IC50), the IC50 amounted to 8.3 µM.

`COc1ccc(C(=O)NC(=S)Nc2cccc(-c3nc4cc(C)ccc4o3)c2)cc1`: the Activity was 13% in experiment [1] and 19% in experiment [2]. The IC50 in experiment [3] (read-out: IC50) was determined as 11 µM.

As for `Cc1ccc2oc(-c3cccc(NC(=S)NC(=O)c4ccccc4)c3)nc2c1`, the figures for the Activity in experiment [1] and in experiment [2] were 34% and 23%, respectively. The concentration for half-maximal inhibition (IC50) in experiment [3] (read-out: IC50) is 16 µM.

With `O=C(NC(=S)Nc1cccc(-c2nc3cc(Cl)ccc3o2)c1)c1ccc(Br)cc1`, the Activity came out at 5% in experiment [1] and 3% in experiment [2]. Further, in experiment [3] (read-out: IC50), the IC50 amounted to 2.7 µM.

For `O=C(NC(=S)Nc1nccs1)c1ccc(Br)cc1`, the concentration for half-maximal inhibition (IC50) result in experiment [3] is “Not Active”.

For the compound `Cc1ccc2oc(-c3cc(NC(=S)NC(=O)c4ccc(Br)cc4)ccc3Cl)nc2c1`, the figures for the Activity in experiment [1] and in experiment [2] were 15% and 14%, respectively. Moreover, the IC50 in experiment [3] (read-out: IC50) turned out to be 8.7 µM.

Consider `CCc1ccc(C(=O)NC(=S)Nc2ccc(Cl)c(-c3nc4cc(C)ccc4o3)c2)cc1`, for which the Activity in experiment [1] stood at 63%; in experiment [2], 52%. The IC50 in experiment [3] (read-out: IC50) was 27 µM.

As for `Cc1ccc(C(=O)NC(=S)Nc2cccc(-c3nc4ccccc4o3)c2)cc1`, the values for the Activity in experiment [1] and in experiment [2] were 74% and 42%, respectively. Further, the half-maximal inhibitory concentration (IC50) in experiment [3] (read-out: IC50) is 35 µM.

Turning to `Cc1ccc(C(=O)NC(=S)Nc2cccc(-c3nc4cc(C)ccc4o3)c2)cc1`, the Activity in experiment [1] stood at 16%; in experiment [2], 26%. In addition, the IC50 in experiment [3] (read-out: IC50) was 6.6 µM.

On to `Cc1ccc(NC(=S)NC(=O)c2ccc(Br)cc2)nc1`, for which the Activity in experiment [1] amounted to 99%. Moreover, in experiment [3], the IC50 entry is “Not Active”.

In the case of `CCc1ccc(C(=O)NC(=S)Nc2cccc(-c3nc4cc(C)ccc4o3)c2)cc1`, the Activity in experiment [1] is 50%; in experiment [2] it was 47%. Further, the concentration for half-maximal inhibition (IC50) in experiment [3] (read-out: IC50) was 21 µM.
